Results as given in ChEMBL document CHEMBL4689842, “EUbOPEN Chemogenomics Library wave 1” (2021).

Test system: U2OS
Assay: Multiplex assay against U2OS
Type: toxicity, cell-based
Settings: human
Procedure, shortened: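 Cells were classed with CellPathfinder machine-learning gating, first as Hoechst high-intensity objects or normal cells, then (normal cells) as healthy, pyknosed or fragmented nuclei, and finally (pyknosed cells) as mitotic or apoptotic. Staining of live cells at seeding used Hoechst33342, BioTracker Green Microtubule Cytoskeleton Dye, MitoTracker Red and Annexin V Alexa Fluor 680, with imaging on a CQ1 microscope at 37°C and 5% CO2 after compound addition. Tubulin, mitochondrial-mass and membrane-permeability phenotypes are per cents of healthy-nucleus cells.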

[1] = 12 h, 1 µM, compound concentration 1 uM, replicate 1
[2] = 12 h, 1 µM, compound concentration 1 uM, replicate 2
[3] = 12 h, 10 µM, compound concentration 10 uM, replicate 1
[4] = 12 h, 10 µM, compound concentration 10 uM, replicate 2
[5] = 24 h, 1 µM, compound concentration 1 uM, replicate 1
[6] = 24 h, 1 µM, compound concentration 1 uM, replicate 2
[7] = 24 h, 10 µM, compound concentration 10 uM, replicate 1
[8] = 24 h, 10 µM, compound concentration 10 uM, replicate 2
[9] = 48 h, 1 µM, compound concentration 1 uM, replicate 1
[10] = 48 h, 1 µM, compound concentration 1 uM, replicate 2
[11] = 48 h, 10 µM, compound concentration 10 uM, replicate 1
[12] = 48 h, 10 µM, compound concentration 10 uM, replicate 2

## CNc1nc(NCc2ccc(NS(C)(=O)=O)cc2Cl)cc(-c2ccccn2)n1
[1]
  Population Apoptotic (%): 35%
  Population Fragmented Nuclei (%): 12%
  Population Healthy Nuclei (%): 70%
  Population Hoechst High Intensity Objects (%): 10%
  Population Membrane Permeable-Phenotype (%): 7%
  Population Mitochondria Different-Phenotype (%): 12%
  Population Mitotic Cells (%): 64%
  Population Normal (%): 89%
  Population Pyknosed Nuclei (%): 17%
  Population Tubulin-Different-Phenotype (%): 19%
  Total Cell Count: 121
[2]
  Population Apoptotic (%): 33%
  Population Fragmented Nuclei (%): 11%
  Population Healthy Nuclei (%): 82%
  Population Hoechst High Intensity Objects (%): 8%
  Population Membrane Permeable-Phenotype (%): 0%
  Population Mitochondria Different-Phenotype (%): 9%
  Population Mitotic Cells (%): 66%
  Population Normal (%): 91%
  Population Pyknosed Nuclei (%): 5%
  Population Tubulin-Different-Phenotype (%): 11%
  Total Cell Count: 61
[3]
  Population Apoptotic (%): 61%
  Population Fragmented Nuclei (%): 13%
  Population Healthy Nuclei (%): 75%
  Population Hoechst High Intensity Objects (%): 10%
  Population Membrane Permeable-Phenotype (%): 5%
  Population Mitochondria Different-Phenotype (%): 29%
  Population Mitotic Cells (%): 38%
  Population Normal (%): 89%
  Population Tubulin-Different-Phenotype (%): 37%
  Total Cell Count: 91
[4]
  Population Apoptotic (%): 57%
  Population Fragmented Nuclei (%): 6%
  Population Healthy Nuclei (%): 81%
  Population Hoechst High Intensity Objects (%): 9%
  Population Membrane Permeable-Phenotype (%): 12%
  Population Mitochondria Different-Phenotype (%): 32%
  Population Mitotic Cells (%): 42%
  Population Normal (%): 90%
  Population Pyknosed Nuclei (%): 11%
  Population Tubulin-Different-Phenotype (%): 30%
  Total Cell Count: 56
[5]
  Population Apoptotic (%): 50%
  Population Fragmented Nuclei (%): 9%
  Population Healthy Nuclei (%): 78%
  Population Hoechst High Intensity Objects (%): 8%
  Population Membrane Permeable-Phenotype (%): 3%
  Population Mitochondria Different-Phenotype (%): 17%
  Population Mitotic Cells (%): 50%
  Population Normal (%): 91%
  Population Pyknosed Nuclei (%): 11%
  Population Tubulin-Different-Phenotype (%): 19%
  Total Cell Count: 125
[6]
  Population Apoptotic (%): 25%
  Population Fragmented Nuclei (%): 8%
  Population Healthy Nuclei (%): 85%
  Population Hoechst High Intensity Objects (%): 1%
  Population Membrane Permeable-Phenotype (%): 0%
  Population Mitochondria Different-Phenotype (%): 11%
  Population Mitotic Cells (%): 75%
  Population Normal (%): 98%
  Population Pyknosed Nuclei (%): 5%
  Population Tubulin-Different-Phenotype (%): 11%
  Total Cell Count: 67
[7]
  Population Apoptotic (%): 52%
  Population Fragmented Nuclei (%): 18%
  Population Healthy Nuclei (%): 67%
  Population Hoechst High Intensity Objects (%): 8%
  Population Membrane Permeable-Phenotype (%): 6%
  Population Mitochondria Different-Phenotype (%): 23%
  Population Mitotic Cells (%): 47%
  Population Normal (%): 91%
  Population Pyknosed Nuclei (%): 14%
  Population Tubulin-Different-Phenotype (%): 29%
  Total Cell Count: 113
[8]
  Population Apoptotic (%): 50%
  Population Fragmented Nuclei (%): 20%
  Population Healthy Nuclei (%): 66%
  Population Hoechst High Intensity Objects (%): 10%
  Population Membrane Permeable-Phenotype (%): 4%
  Population Mitochondria Different-Phenotype (%): 26%
  Population Mitotic Cells (%): 50%
  Population Normal (%): 89%
  Population Pyknosed Nuclei (%): 12%
  Population Tubulin-Different-Phenotype (%): 17%
  Total Cell Count: 71
[9]
  Population Apoptotic (%): 41%
  Population Fragmented Nuclei (%): 12%
  Population Healthy Nuclei (%): 76%
  Population Hoechst High Intensity Objects (%): 7%
  Population Membrane Permeable-Phenotype (%): 0%
  Population Mitochondria Different-Phenotype (%): 21%
  Population Mitotic Cells (%): 58%
  Population Normal (%): 92%
  Population Pyknosed Nuclei (%): 11%
  Population Tubulin-Different-Phenotype (%): 21%
  Total Cell Count: 114
[10]
  Population Apoptotic (%): 0%
  Population Fragmented Nuclei (%): 6%
  Population Healthy Nuclei (%): 90%
  Population Hoechst High Intensity Objects (%): 3%
  Population Membrane Permeable-Phenotype (%): 2%
  Population Mitochondria Different-Phenotype (%): 19%
  Population Mitotic Cells (%): 100%
  Population Normal (%): 96%
  Population Pyknosed Nuclei (%): 3%
  Population Tubulin-Different-Phenotype (%): 15%
  Total Cell Count: 71
[11]
  Population Apoptotic (%): 64%
  Population Healthy Nuclei (%): 53%
  Population Hoechst High Intensity Objects (%): 8%
  Population Membrane Permeable-Phenotype (%): 7%
  Population Mitochondria Different-Phenotype (%): 28%
  Population Mitotic Cells (%): 35%
  Population Normal (%): 91%
  Population Pyknosed Nuclei (%): 25%
  Population Tubulin-Different-Phenotype (%): 10%
  Total Cell Count: 165
[12]
  Population Apoptotic (%): 44%
  Population Fragmented Nuclei (%): 21%
  Population Healthy Nuclei (%): 51%
  Population Hoechst High Intensity Objects (%): 13%
  Population Membrane Permeable-Phenotype (%): 20%
  Population Mitochondria Different-Phenotype (%): 41%
  Population Mitotic Cells (%): 55%
  Population Normal (%): 86%
  Population Pyknosed Nuclei (%): 27%
  Population Tubulin-Different-Phenotype (%): 23%
  Total Cell Count: 124

## Cc1nc(Nc2n[nH]c3c2CN(C(=O)N[C@H](CN(C)C)c2ccccc2)C3(C)C)c2sccc2n1 [PF-03758309]
[1]
  Population Apoptotic (%): 47%
  Population Fragmented Nuclei (%): 9%
  Population Healthy Nuclei (%): 79%
  Population Hoechst High Intensity Objects (%): 2%
  Population Membrane Permeable-Phenotype (%): 9%
  Population Mitochondria Different-Phenotype (%): 21%
  Population Mitotic Cells (%): 52%
  Population Normal (%): 97%
  Population Pyknosed Nuclei (%): 11%
  Population Tubulin-Different-Phenotype (%): 21%
  Total Cell Count: 234
[2]
  Population Apoptotic (%): 20%
  Population Fragmented Nuclei (%): 10%
  Population Healthy Nuclei (%): 78%
  Population Hoechst High Intensity Objects (%): 15%
  Population Membrane Permeable-Phenotype (%): 5%
  Population Mitochondria Different-Phenotype (%): 18%
  Population Mitotic Cells (%): 80%
  Population Normal (%): 84%
  Population Pyknosed Nuclei (%): 10%
  Population Tubulin-Different-Phenotype (%): 24%
  Total Cell Count: 118
[3]
  Population Apoptotic (%): 53%
  Population Fragmented Nuclei (%): 16%
  Population Healthy Nuclei (%): 54%
  Population Hoechst High Intensity Objects (%): 3%
  Population Membrane Permeable-Phenotype (%): 18%
  Population Mitochondria Different-Phenotype (%): 37%
  Population Mitotic Cells (%): 46%
  Population Normal (%): 97%
  Population Pyknosed Nuclei (%): 28%
  Population Tubulin-Different-Phenotype (%): 75%
  Total Cell Count: 173
[4]
  Population Apoptotic (%): 75%
  Population Fragmented Nuclei (%): 20%
  Population Healthy Nuclei (%): 63%
  Population Hoechst High Intensity Objects (%): 18%
  Population Membrane Permeable-Phenotype (%): 12%
  Population Mitochondria Different-Phenotype (%): 59%
  Population Mitotic Cells (%): 25%
  Population Normal (%): 81%
  Population Pyknosed Nuclei (%): 16%
  Population Tubulin-Different-Phenotype (%): 85%
  Total Cell Count: 112
[5]
  Population Apoptotic (%): 58%
  Population Fragmented Nuclei (%): 11%
  Population Healthy Nuclei (%): 80%
  Population Hoechst High Intensity Objects (%): 3%
  Population Membrane Permeable-Phenotype (%): 17%
  Population Mitochondria Different-Phenotype (%): 19%
  Population Mitotic Cells (%): 41%
  Population Normal (%): 96%
  Population Pyknosed Nuclei (%): 8%
  Population Tubulin-Different-Phenotype (%): 25%
  Total Cell Count: 292
[6]
  Population Apoptotic (%): 38%
  Population Fragmented Nuclei (%): 16%
  Population Healthy Nuclei (%): 71%
  Population Hoechst High Intensity Objects (%): 13%
  Population Membrane Permeable-Phenotype (%): 12%
  Population Mitochondria Different-Phenotype (%): 29%
  Population Mitotic Cells (%): 61%
  Population Normal (%): 86%
  Population Pyknosed Nuclei (%): 12%
  Population Tubulin-Different-Phenotype (%): 33%
  Total Cell Count: 121
[7]
  Population Apoptotic (%): 78%
  Population Fragmented Nuclei (%): 25%
  Population Healthy Nuclei (%): 38%
  Population Hoechst High Intensity Objects (%): 12%
  Population Membrane Permeable-Phenotype (%): 44%
  Population Mitochondria Different-Phenotype (%): 64%
  Population Mitotic Cells (%): 21%
  Population Normal (%): 88%
  Population Pyknosed Nuclei (%): 36%
  Population Tubulin-Different-Phenotype (%): 88%
  Total Cell Count: 202
[8]
  Population Apoptotic (%): 85%
  Population Fragmented Nuclei (%): 19%
  Population Healthy Nuclei (%): 50%
  Population Hoechst High Intensity Objects (%): 25%
  Population Membrane Permeable-Phenotype (%): 38%
  Population Mitochondria Different-Phenotype (%): 82%
  Population Mitotic Cells (%): 14%
  Population Normal (%): 74%
  Population Pyknosed Nuclei (%): 30%
  Population Tubulin-Different-Phenotype (%): 82%
  Total Cell Count: 121
